From ChEMBL document CHEMBL1157220, “Isoflavonoids and other compounds from Psorothamnus arborescens with antiprotozoal activities” (J Nat Prod, 2006)

Legend:
[1] = tested on: Trypanosoma brucei brucei; test: Antitrypanosomal activity against Trypanosoma brucei brucei MITat 1.2 variant 221 after 72 hrs; format: functional, organism-based
Procedure, shortened: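 Bloodstream-form parasites grown axenically in HMI-9, seeded late log phase at 10⁵ cells/mL, exposed with or without compound 72 h at 37 °C, humidified 5% CO₂. p-Nitrophenyl phosphate (20 mg/mL solution in 1 M NaOAc pH 5.5, 1% Triton X-100) added, further 6-8 h at 37 °C; acid phosphatase read at 405 nm. IC50 versus untreated control from four-parameter dose-response fit.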

[2] = tested on: Vero; test: Cytotoxicity against african green monkey Vero cells; format: cell-based; conditions: Chlorocebus sabaeus
[3] = tested on: PC-3; test: Cytotoxicity against human PC3 cells; format: cell-based
[4] = tested on: Leishmania donovani; test: Antileishmanial activity against Leishmania donovani MHOM/SD/62/IS-CL2D axenic amastigotes after 3 days; format: functional, organism-based; conditions: 72 h
Procedure, shortened: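 Amastigote-like L. donovani parasites were grown axenically in vitro and exposed to compounds for three days. Viability was read with a tetrazolium dye-based reagent, following a previously described protocol.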

[5] = Selectivity of IC50 for Trypanosoma brucei brucei MITat 1.2 variant 221 to IC50 for african green monkey Vero cells

**Q.** Which IC50 [1] does the source give for COc1ccc(-c2coc3cc(OC)ccc3c2=O)cc1 here?
**A.** Its IC50 is greater than 100 µM.

**Q.** Which results are given for O=c1c(-c2ccc(O)c(O)c2)coc2cc(O)ccc12?
**A.** IC50 [1]: 7.1 µM; IC50 [2]: 135 µM

**Q.** With CC1(C)CCc2c(-c3coc4cc(O)cc(O)c4c3=O)ccc(O)c2O1 as the compound, how does the IC50 [3] read?
**A.** Its IC50 is 107 µM.

**Q.** What about the IC50 [1] of the same compound?
**A.** The IC50 was 57.9 µM.

**Q.** And the IC50 [4]?
**A.** The IC50 was 38.4 µM.

**Q.** Which IC50 [3] does the source give for CC1(C)CCc2cc(-c3coc4cc(O)cc(O)c4c3=O)cc(O)c2O1 here?
**A.** Its IC50 is 79.3 µM.

**Q.** And the IC50 [1]?
**A.** The IC50 was 77 µM.

**Q.** What about the IC50 [4] of the same compound?
**A.** Its IC50 is 68.3 µM.

**Q.** For CC(C)=CCc1c(-c2coc3cc(O)cc(O)c3c2=O)ccc(O)c1O, which IC50 [3] is on record?
**A.** Its IC50 is 12.7 µM.

**Q.** What about the IC50 [1] of the same compound?
**A.** Its IC50 is 12.1 µM.

**Q.** What about the IC50 [4] of the same compound?
**A.** The IC50 was 13 µM.

**Q.** What about the IC50 [2] of the same compound?
**A.** The IC50 was 37.5 µM.

**Q.** With COc1ccc2c(C=O)c(-c3cc4c(cc3O)OCO4)oc2c1 as the compound, how does the IC50 [3] read?
**A.** The IC50 was greater than 250 µM.

**Q.** What about the IC50 [1] of the same compound?
**A.** Its IC50 is greater than 250 µM.

**Q.** What about the IC50 [4] of the same compound?
**A.** The IC50 was greater than 250 µM.

**Q.** What about the IC50 [2] of the same compound?
**A.** The IC50 was greater than 250 µM.

**Q.** For C=CC(C)(C)c1cc(OC)c(OC)cc1-c1coc2cc(OC)cc(OC)c2c1=O, which IC50 [3] is on record?
**A.** Its IC50 is 134 µM.

**Q.** And the IC50 [1]?
**A.** The IC50 was 41.7 µM.

**Q.** And the IC50 [4]?
**A.** Its IC50 is 86 µM.

**Q.** For COc1cc(OC)c2c(=O)c(-c3cc(CC=C(C)C)c(OC)c(OC)c3)coc2c1, which IC50 [3] is on record?
**A.** The IC50 was 30.9 µM.

**Q.** And the IC50 [1]?
**A.** The IC50 was 7.8 µM.

**Q.** And the IC50 [4]?
**A.** The IC50 was 41.4 µM.

**Q.** And the IC50 [2]?
**A.** The IC50 was 44.3 µM.

**Q.** For Oc1ccc2c(c1)OCC1c3cc4c(cc3OC21)OCO4 (racemic), which IC50 [3] is on record?
**A.** The IC50 was greater than 250 µM.

**Q.** What about the IC50 [1] of the same compound?
**A.** Its IC50 is 130 µM.

**Q.** And the IC50 [4]?
**A.** Its IC50 is greater than 250 µM.

**Q.** What about the IC50 [2] of the same compound?
**A.** The IC50 was greater than 250 µM.

**Q.** Which results are given for Oc1ccc2c(c1O)OCC1c3cc4c(cc3OC21)OCO4 (racemic)?
**A.** IC50 [3]: 28 µM; IC50 [1]: 3.7 µM; IC50 [4]: 37.3 µM; IC50 [2]: 3.3 µM

**Q.** What does the source list for O=c1c(-c2ccccc2)coc2cc(O)ccc12 [7-HYDROXY ISOFLAVONE]?
**A.** IC50 [1]: 94.2 µM; IC50 [4]: 113 µM

**Q.** Which IC50 [2] does the source give for COc1cc2cc(c1Cl)N(C)C(=O)C[C@H](OC(=O)C(C)C)[C@]1(C)O[C@@H]1[C@H](C)[C@@H]1C[C@@](O)(NC(=O)O1)[C@H](OC)/C=C/C=C(\C)C2 [ANSAMITOCIN P3] here?
**A.** The IC50 was 0.0012 µM.

**Q.** With O=c1cc(-c2ccc(O)cc2)oc2cc(O)cc(O)c12 [APIGENIN] as the compound, how does the IC50 [1] read?
**A.** Its IC50 is 11.9 µM.

**Q.** What does the source list for COc1ccc(-c2coc3cc(O)cc(O)c3c2=O)cc1 [BIOCHANIN]?
**A.** IC50 [1]: 12.3 µM; IC50 [4]: 89.9 µM

**Q.** For COc1ccc(-c2coc3cc(O)ccc3c2=O)cc1O [CALYCOSIN], which IC50 [3] is on record?
**A.** Its IC50 is 130 µM.

**Q.** And the IC50 [1]?
**A.** The IC50 was 12.7 µM.

**Q.** What about the Selectivity ratio [5] of the same compound?
**A.** Its Selectivity ratio is 15.

**Q.** What about the IC50 [4] of the same compound?
**A.** The IC50 was 100 µM.

**Q.** And the IC50 [2]?
**A.** The IC50 was 159 µM.

**Q.** For O=c1c(-c2ccc(O)cc2)coc2cc(O)ccc12 [DAIDZEIN], which IC50 [1] is on record?
**A.** Its IC50 is 23.7 µM.

**Q.** For COc1ccc(-c2coc3cc(O)ccc3c2=O)cc1 [FORMONONETIN], which IC50 [1] is on record?
**A.** Its IC50 is 90.2 µM.

**Q.** For C=CC(C)(C)c1cc(OC(C)=O)c(OC(C)=O)cc1-c1coc2cc(OC(C)=O)cc(OC(C)=O)c2c1=O [FREMONTIN TETRAACETATE], which IC50 [3] is on record?
**A.** Its IC50 is 66.2 µM.

**Q.** What about the IC50 [1] of the same compound?
**A.** Its IC50 is 67.8 µM.

**Q.** And the IC50 [4]?
**A.** The IC50 was 42.7 µM.

**Q.** What does the source list for O=c1c(-c2ccc(O)cc2)coc2cc(O)cc(O)c12 [GENISTEIN]?
**A.** IC50 [1]: 4.2 µM; IC50 [4]: 73 µM; IC50 [2]: 32.9 µM

**Q.** Which IC50 [3] does the source give for CC(C)=CCc1cc(-c2coc3cc(O)cc(O)c3c2=O)cc(O)c1O [GLYCYRRHISOFLAVONE] here?
**A.** The IC50 was 62.1 µM.

**Q.** And the IC50 [1]?
**A.** The IC50 was 33 µM.

**Q.** What about the IC50 [4] of the same compound?
**A.** The IC50 was 46.3 µM.

**Q.** What about the IC50 [2] of the same compound?
**A.** Its IC50 is 52.8 µM.

**Q.** Which IC50 [3] does the source give for O=C(/C=C/c1ccc(O)cc1)c1ccc(O)cc1O [ISOLIQUIRITIGENIN] here?
**A.** The IC50 was 46.4 µM.

**Q.** And the IC50 [1]?
**A.** The IC50 was 32.8 µM.

**Q.** And the IC50 [4]?
**A.** The IC50 was 20.7 µM.

**Q.** And the IC50 [2]?
**A.** Its IC50 is 65.6 µM.

**Q.** For CC1(C)CC[C@]2(C(=O)O)CC[C@]3(C)C(=CC[C@@H]4[C@@]5(C)CC[C@H](O)C(C)(C)[C@@H]5CC[C@]43C)[C@@H]2C1 [OLEANOLIC_ACID], which IC50 [3] is on record?
**A.** Its IC50 is 211 µM.

**Q.** And the IC50 [1]?
**A.** Its IC50 is 43.1 µM.

**Q.** What about the IC50 [4] of the same compound?
**A.** The IC50 was greater than 250 µM.

**Q.** And the IC50 [2]?
**A.** Its IC50 is greater than 250 µM.

**Q.** Which IC50 [4] does the source give for N=C(N)c1ccc(OCCCCCOc2ccc(C(=N)N)cc2)cc1 [PENTAMIDINE] here?
**A.** Its IC50 is 1.5 µM.

**Q.** Which IC50 [3] does the source give for COc1cc([C@@H]2c3cc4c(cc3[C@H](O)[C@H]3COC(=O)[C@H]23)OCO4)cc(OC)c1OC [PODOFILOX] here?
**A.** Its IC50 is 0.0125 µM.

**Q.** For COc1cc(O)c2c(=O)c(-c3ccc(O)cc3)coc2c1 [PRUNETIN], which IC50 [1] is on record?
**A.** Its IC50 is 20.2 µM.

**Q.** With Cc1ccc(C(=O)Nc2ccc(S(=O)(=O)O)c3cc(S(=O)(=O)O)cc(S(=O)(=O)O)c23)cc1NC(=O)c1cccc(NC(=O)Nc2cccc(C(=O)Nc3cc(C(=O)Nc4ccc(S(=O)(=O)O)c5cc(S(=O)(=O)O)cc(S(=O)(=O)O)c45)ccc3C)c2)c1 [SURAMIN] as the compound, how does the IC50 [1] read?
**A.** Its IC50 is 0.19 µM.

**Q.** Which IC50 [3] does the source give for C=CC(C)(C)c1cc(OC)c(OC)cc1-c1coc2cc(OC)cc(O)c2c1=O [TRIMETHYLFREMONTIN] here?
**A.** The IC50 was 146 µM.

**Q.** And the IC50 [1]?
**A.** Its IC50 is 32.3 µM.

**Q.** What about the IC50 [4] of the same compound?
**A.** The IC50 was greater than 250 µM.
